Values belong to the compound of their own block, whether it stands above or below them.
Experiments:
[1] = Drug uptake in CD1 mouse brain at 1 mg/kg, iv at 6 hrs
[2] = Ratio of drug uptake in brain to plasma in CD1 mouse at 1 mg/kg, iv at 6 hrs; details: brain and plasma
[3] = Ratio of drug uptake in brain to plasma in P-gp knockout mouse at 10 mg/kg, ip at 6 hrs; type: ADME, organism-based; set-up: dose 10 mg/kg, route intraperitoneal; details: brain and plasma, read-out: BPR
Method in brief: (§1)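 Dosing was 10 mg/kg IP in MDR1 (P-gp) knockout mice and, identically, in wild-type FVB mice. Brain and plasma levels were taken 6 h after dosing to give a brain-to-plasma ratio.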

[4] = Modulation of gamma secretase in CHO-2B7 cells assessed as reduction in amyloid beta 40 level after 5 hrs by MSD ELISA; type: cell-based; details: Cricetulus griseus, CHO-2B7, 5 h
[5] = Ratio of drug uptake in brain to plasma in FVB mouse at 10 mg/kg, ip at 6 hrs; type: ADME, organism-based; set-up: dose 10 mg/kg, route intraperitoneal; details: brain and plasma, read-out: BPR; method in brief: as §1
Liver microsomes = assay: Metabolic stability in human liver microsomes at 1 uM after 60 mins by LC/MS/MS analysis; details: 1 h
[6] = Plasma concentration in CD1 mouse at 1 mg/kg, iv at 6 hrs
[7] = Modulation of gamma secretase in CHO-2B7 cells assessed as reduction in amyloid beta 42 level after 5 hrs by MSD ELISA; type: cell-based; details: Cricetulus griseus, CHO-2B7, 5 h
[8] = Cmax in rat at 10 mg/kg, po; type: ADME, organism-based; set-up: dose 10 mg/kg, route oral; details: in vivo
[9] = Metabolic stability in human liver microsomes assessed as compound remaining at 1 uM at 60 mins by LC/MS/MS analysis in absence of NADPH; type: ADME, Microsome; details: liver microsomes, read-out: Stability
Method in brief: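 Human liver microsomes were run without NADPH as a qualitative read of susceptibility to enzymatic hydrolysis. The read-out was percent parent remaining at 60 min.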

[10] = Half life in rat at 3 mg/kg, iv; type: ADME, organism-based; set-up: dose 3 mg/kg, route intravenous; details: in vivo
[11] = Oral bioavailability in rat at 10 mg/kg; type: ADME, organism-based; details: in vivo
[12] = Volume of distribution in rat at 3 mg/kg, iv; type: ADME, organism-based; set-up: dose 3 mg/kg, route intravenous; details: in vivo
[13] = Ratio of drug uptake in brain to plasma in rat at 10 mg/kg, po at 6 hrs; type: ADME, organism-based; set-up: dose 10 mg/kg, route oral; details: brain and plasma, read-out: BPR
[14] = Clearance in rat at 3 mg/kg, iv; type: ADME, organism-based; set-up: dose 3 mg/kg, route intravenous; details: in vivo
[15] = Inhibition of gamma secretase in CHO-2B7 cells assessed as reduction in total amyloid beta level after 5 hrs by MSD ELISA; type: cell-based; details: Cricetulus griseus, CHO-2B7, 5 h
Mus musculus [16] = assay: Antialzheimer activity in CD1 mouse assessed as reduction in amyloid beta 40 level at 50 mg/kg, po QD for 5 days at 8 hrs post-last dose relative to vehicle-treated control; set-up: scale not given: the % may be the effect or the level left
CHO [17] = assay: Modulation of gamma secretase in CHO cells expressing human APP assessed as increase in amyloid beta (1 to 37) level at 2 uM after 6 hrs by LC/MS/MS analysis relative to control; type: cell-based; details: Cricetulus griseus
Method in brief: (§2)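 Cells were treated at 3 μM or 2 μM. Secreted Aβ peptides (Aβ37, 38, 39, 40, 42) were quantified by immunoprecipitation followed by LC/MS/MS. Changes are expressed relative to vehicle-treated cells.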

SUP-T1 = assay: Inhibition of notch-mediated NICD release in human SUP-T1 cells at 4 uM after 18 hrs by immunoblotting assay; type: cell-based
Mus musculus [18] = assay: Antialzheimer activity in CD1 mouse assessed as reduction in amyloid beta 40 level at 30 mg/kg, po at 6 hrs relative to vehicle-treated control; type: functional; set-up: scale not given: the % may be the effect or the level left
Method in brief: (§3)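 CD-1 mice received a single IP or PO dose (n = 12 per group) and were sampled at 6 h. Plasma and brain drug concentrations were measured in μM. Aβ42, Aβ40 and Aβ38 in brain homogenate are expressed as percent lowering versus vehicle. Statistical significance was assessed against vehicle.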

Mus musculus [19] = assay: Antialzheimer activity in CD1 mouse assessed as reduction in amyloid beta 38 level at 30 mg/kg, po at 6 hrs relative to vehicle-treated control; type: functional; set-up: scale not given: the % may be the effect or the level left; method in brief: as §3
Mus musculus [20] = assay: Antialzheimer activity in CD1 mouse assessed as reduction in amyloid beta 38 level at 10 mg/kg, po QD for 5 days at 8 hrs post-last dose relative to vehicle-treated control; set-up: scale not given: the % may be the effect or the level left
[21] = Modulation of gamma secretase in CHO-2B7 cells assessed as reduction in amyloid beta 38 level after 5 hrs by MSD ELISA; type: cell-based; details: Cricetulus griseus, CHO-2B7, 5 h
Mus musculus [22] = assay: Antialzheimer activity in CD1 mouse assessed as reduction in amyloid beta 38 level at 50 mg/kg, po QD for 5 days at 8 hrs post-last dose relative to vehicle-treated control; set-up: scale not given: the % may be the effect or the level left
CHO [23] = assay: Modulation of gamma secretase in CHO cells expressing human APP assessed as reduction in amyloid beta (1 to 42) level at 2 uM after 6 hrs by LC/MS/MS analysis relative to control; type: cell-based; set-up: scale not given: the % may be the effect or the level left; details: Cricetulus griseus; method in brief: as §2
Mus musculus [24] = assay: Antialzheimer activity in CD1 mouse assessed as reduction in amyloid beta 42 level at 10 mg/kg, po QD for 5 days at 8 hrs post-last dose relative to vehicle-treated control; set-up: scale not given: the % may be the effect or the level left
Mus musculus [25] = assay: Antialzheimer activity in CD1 mouse assessed as reduction in amyloid beta 42 level at 100 mg/kg, po at 6 hrs relative to vehicle-treated control; type: functional; set-up: scale not given: the % may be the effect or the level left; method in brief: as §3
Mus musculus [26] = assay: Antialzheimer activity in CD1 mouse assessed as reduction in amyloid beta 40 level at 10 mg/kg, po QD for 5 days at 8 hrs post-last dose relative to vehicle-treated control; set-up: scale not given: the % may be the effect or the level left
Mus musculus [27] = assay: Antialzheimer activity in CD1 mouse assessed as reduction in amyloid beta 42 level at 30 mg/kg, po at 6 hrs relative to vehicle-treated control; type: functional; set-up: scale not given: the % may be the effect or the level left; method in brief: as §3
CHO [28] = assay: Modulation of gamma secretase in CHO cells expressing human APP assessed as amyloid beta (1 to 40) level at 2 uM after 6 hrs by LC/MS/MS analysis (reference value: 10.2 ng); type: cell-based; details: Cricetulus griseus; method in brief: as §2
CHO [29] = assay: Modulation of gamma secretase in CHO cells expressing human APP assessed as increase in amyloid beta (1 to 39) level at 2 uM after 6 hrs by LC/MS/MS analysis relative to control; type: cell-based; details: Cricetulus griseus; method in brief: as §2
Mus musculus [30] = assay: Antialzheimer activity in CD1 mouse assessed as reduction in amyloid beta 38 level at 100 mg/kg, po at 6 hrs relative to vehicle-treated control; type: functional; set-up: scale not given: the % may be the effect or the level left; method in brief: as §3
Mus musculus [31] = assay: Antialzheimer activity in CD1 mouse assessed as reduction in amyloid beta 40 level at 100 mg/kg, po at 6 hrs relative to vehicle-treated control; type: functional; set-up: scale not given: the % may be the effect or the level left; method in brief: as §3
CHO [32] = assay: Modulation of gamma secretase in CHO cells expressing human APP assessed as reduction amyloid beta (1 to 38) level at 2 uM after 6 hrs by LC/MS/MS analysis relative to control; type: cell-based; set-up: scale not given: the % may be the effect or the level left; details: Cricetulus griseus; method in brief: as §2

concentration at 6 h [1]: 11 nM
Kp at 6 h [2]: 0.04
Kp at 6 h [3]: 3.1
IC50 [4]: 5400 nM
Kp at 6 h [5]: 0.035
Stability (Liver microsomes): Stable
concentration at 6 h [6]: 274 nM
IC50 [7]: 91 nM
Compound: CC(C)[C@@H](OC(=O)N1CCC1)[C@H]1C[C@@H](C)[C@H]2[C@H](O1)[C@H](O)[C@@]1(C)[C@@H]3CC[C@H]4C(C)(C)[C@@H](OC(=O)N(C)C5CN(C)C5)CC[C@@]45C[C@@]35CC[C@]21C

Compound: C[C@@H]1C[C@H]([C@H](O)C(C)(C)O)O[C@H]2[C@H]1[C@@]1(C)CC[C@@]34C[C@@]35CC[C@H](O[C@H]3CN([C@H]6CCNC6=O)CCO3)C(C)(C)[C@@H]5CC[C@H]4[C@]1(C)[C@H]2O
Cmax [8]: 2200 nM
remaining at 1 h, 1 µM [9]: 85%
half-life [10]: 5 h
bioavailability [11]: > 100%
Vd [12]: 3.1 L/kg
Kp at 6 h [13]: 0.09
clearance [14]: 9.67 mL/min/kg
IC50 [7]: ≥ 20000 nM

Compound: CCO[C@@H]([C@H]1C[C@@H](C)[C@H]2[C@H](O1)[C@H](O)[C@@]1(C)[C@@H]3CC[C@H]4C(C)(C)[C@@H](O[C@H]5CN(C6CN(C)C6)CCO5)CC[C@@]45C[C@@]35CC[C@]21C)C(C)(C)O
IC50 [15]: 14000 nM
Activity (Mus musculus [16]): 10%
Activity (CHO [17]): 380%
inhibition (SUP-T1): 0%
Activity (Mus musculus [18]): 9%
Activity (Mus musculus [19]): 16%
IC50 [4]: 2100 nM
Activity (Mus musculus [20]): 13%
IC50 [21]: 160 nM
Activity (Mus musculus [22]): 38%
Activity (CHO [23]): 83%
Activity (Mus musculus [24]): 9%
Activity (Mus musculus [25]): 26%
Activity (Mus musculus [26]): 7%
Activity (Mus musculus [27]): 16%
Activity (CHO [28]): 11.4 ng
Activity (CHO [29]): 530%
Activity (Mus musculus [30]): 31%
Activity (Mus musculus [31]): 15%
IC50 [7]: 100 nM
Activity (CHO [32]): 33%
